OX1R antag-1 – antagonists of human orexin 1 receptor (OX1R). OX1R-expressing cells, FRET antagonist read-out. inhibition, % at 6.6 µM. 1.8% of 330,000 active. AID 485270; in the data active = inhibition mostly above about 38%, no sharp cut-off; inactive = mostly below about 40%
OX1R antag-2 – blocks the human orexin 1 receptor. O43613. CHO/OX1R cells, Fluo-8 calcium fluorescence, orexin A. inhibition, % at 5 µM. 0.43% of 330,000 active. AID 434989;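 active = inhibition above its plate's threshold, mean inhibition of all tested compounds on the plate plus 3 SD, cut at about 37% in these data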
GPR7 antag – human neuropeptides B/W receptor 1 antagonism; P48145; GPR7-expressing cells, fluorescence antagonist assay; inhibition, % at 4.4 µM; 1.1% of 290,000 active; AID 1861; in the data active = inhibition above about 16%, passing the limit was not always enough;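 note: cells stimulated with the agonist NPW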
Target sequence (P48145 whole entry, looked up): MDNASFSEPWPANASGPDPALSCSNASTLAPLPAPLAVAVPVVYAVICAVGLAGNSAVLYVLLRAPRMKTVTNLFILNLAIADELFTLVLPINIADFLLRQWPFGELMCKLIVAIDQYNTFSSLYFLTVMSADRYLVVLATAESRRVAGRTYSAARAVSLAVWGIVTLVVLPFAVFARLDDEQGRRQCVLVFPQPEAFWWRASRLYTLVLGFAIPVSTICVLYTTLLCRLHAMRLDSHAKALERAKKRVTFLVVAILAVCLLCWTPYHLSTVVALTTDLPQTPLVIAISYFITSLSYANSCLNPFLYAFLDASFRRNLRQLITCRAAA
TAAR1 ag – agonists of human TAAR1; activation, % at 3 µM; CHO RD-HGA16 TAAR1, Fluo-8 calcium fluorescence; vehicle wells 0%, saturating PEA agonist 100%; Q96RJ0; AID 624467; 0.99% of 360,000 active;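 active = activation above the mean activation of all test compounds in the run plus 3 SD, cut at about 38% in these data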
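Signal – calcium-sensitive Fluo-8 signal, excitation 470-495, emission 515-575 nm · System – RD-HGA16 (CHO) cells co-expressing Gα16 and hTAAR1 · Incubation – 17-24 h seeding, 75 min 37 °C dye, 30 min RT · Compound dosing – 3 µM single concentration · Repeats – no replicates (n 1)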
CHO parental Ca – counter-screen: ATP calcium response change in parental CHO cells; parental CHO-K1, ATP-induced calcium, Fluo-8 fluorescence; AID 463079; 0.63% of 330,000 active; inhibition, % at 5.6 µM;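 active = inhibition above that plate's mean sample inhibition plus 3 SD, cut at about 26% in these data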
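Material: Parental CHO cells | Reagent: ATP | Compound dosing: Single nominal dose of 5.6 µM per compound | Detection: Intracellular calcium via Fluo-8 no-wash fluorescent dye | Read-out: % inhibition of ATP-induced calcium mobilization | Benchmarks: Low control ATP plus DMSO, high control DMSO only | Replicates: Singlicate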
TAAR1 antag – human TAAR1 antagonism; 1.5% of 360,000 active; Q96RJ0; CHO RD-HGA16 TAAR1, Fluo-8 calcium fluorescence, antagonist; inhibition, % at 3 µM;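 active = inhibition above a per-plate cutoff, the mean inhibition of test compounds on that plate plus 3 SD, cut at about 49% in these data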
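Test system – hTAAR1-expressing CHO RD-HGA16 cells, Gα16-coupled · Also added – β-PEA at EC80 concentration, post-compound challenge · Compound – 3 µM, single point · Incubation – dye loading 75 min at 37 °C, then 30 min room temperature · Measured by – Fluo-8 intracellular calcium dye fluorescence, real-time kinetic reads · Benchmarks – vehicle and agonist controls · Replicates – singlicate, one well per test compound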
GPR7 antag cf – confirmation of human GPR7 antagonists. shares compounds with GPR7 antag. GPR7-expressing cells, calcium fluorescence antagonist mode. inhibition, % at 4.4 µM. 52% of 2,400 active. AID 1952; in the data active = inhibition above about 24%;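 note: stimulated with the GPR7 agonist NPW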
MCHR1 antagonist – antagonizes human MCHR1, a GPR7 antagonist counter-screen. shares compounds with GPR7 antag. MCHR1-expressing cells, fluorescence antagonist assay. inhibition, % at 4.4 µM. 62% of 2,400 active; in the data active = inhibition above about 22%
A number is an active result; . = inactive; / = not tested or not shown. Most compounds without a hit are left out; they make up all but 4.5% or so of the library.

SMILES	OX1R antag-1	OX1R antag-2	GPR7 antag	TAAR1 ag	CHO parental Ca	TAAR1 antag	GPR7 antag cf	MCHR1 antagonist
CCOc1ccc(N(CC(=O)NCc2ccccc2)C(=O)Cn2nnc(-c3ccc(C)o3)n2)cc1	.	.	.	.	.	.	/	/
CC(=NNC(=O)c1ccncc1)c1cc(Cl)ccc1Cl	/	/	/	.	/	.	/	/
N=c1c(C(=O)NCc2ccc(F)cc2)cc2c(=O)n3ccccc3nc2n1CC1CCCO1 (stereo unspecified)	72	.	22	.	.	.	26	.
C=CCc1cccc(Cl)c1OCCCNC1CCCC1	.	.	30	.	.	.	31	21
COc1cc(C(=O)N2CCCN(C)CC2)cc(OC)c1C	.	.	.	.	.	.	/	/
O=C(CCn1ccc2ccccc21)Nc1ccc(N2CCOCC2)cc1	.	.	30	.	.	.	.	.
CCOc1ccc(S(=O)(=O)Nc2ccc(C(=O)N3CCCC3)cc2)cc1	.	.	.	.	.	.	/	/
Cc1c(C(=O)N2CCCCC2C)sc2ncnc(N3CCc4ccccc4C3)c12 (stereo unspecified)	.	.	27	.	.	.	.	35
CCOC(=O)C1CCN(c2nc(-c3ccccc3)nc3c2oc2ccccc23)CC1	.	.	.	.	.	.	/	/
COc1ccccc1Cn1c(=S)[nH]c2cc(C(=O)N3CCC(C(N)=O)CC3)ccc2c1=O	.	.	25.1	.	.	.	.	.
O=[N+]([O-])c1c(Nc2cccc(O)c2)cc(Cl)c2nonc12	94	47	35	.	43	.	81	101
COc1cc(OC)cc(C(=O)Nc2cccc3c2CCCC3)c1	.	.	32.5	.	.	.	.	.
c1ccc(CN2CN=C(Nc3nc4ccccc4s3)NC2)cc1	.	.	.	.	.	.	/	/
COc1cccc(NC(=O)CCNS(=O)(=O)c2cccc3nonc23)c1	.	.	.	.	.	.	/	/
COC(=O)[C@]12C[C@H](CC(=O)NCC34CC5CC(CC(C5)C3)C4)C(=O)N(Cc3ccc4c(c3)OCO4)C1=C[C@H](C(C)(C)C)O[C@@H]2C	/	/	/	.	/	.	/	/
C#CCOCCOCCOCCNc1nc(N2CCN(C(=O)[C@H](CCCN=C(N)N)n3cc(C(N)[C@@H](C)CC)nn3)CC2)nc(N2CCN(C(=O)[C@H](CC(N)=O)n3cc([C@@H](N)CC(N)=O)nn3)CC2)n1 (stereo partly specified)	.	.	/	.	.	.	/	/
O=C(NCc1ccccc1)c1ccc(NC(=O)c2ccccc2F)cc1	.	.	.	.	.	.	/	/
O=C(Cc1cccs1)N=Nc1c(O)[nH]c2ccc(Br)cc12	.	.	.	.	.	.	/	/
O=C(NC1CCCCC1)C(c1ccccc1)N(Cc1ccco1)C(=O)Cn1cnc2ccccc21 (stereo unspecified)	/	/	22	.	/	.	.	.
O=S(=O)(c1ccc(Br)s1)N1CCN(c2ccnc3cc(Cl)ccc23)CC1	.	.	27.7	.	.	.	36.6	29.0
CC(=O)[C@@]1(O)[C@H](C)CC2C3CC=C4CC(OP(=O)(O)O)CC[C@]4(C)C3CC[C@@]21C (stereo partly specified)	.	.	28	.	.	.	.	.
NCCCC[C@@H]1NC(=O)[C@H](CCC(=O)O)NC(=O)c2cc([N+](=O)[O-])cc(I)c2SC[C@@H](C(=O)NCC(N)=O)NC1=O	.	.	.	.	.	.	/	/
COC(=O)CC#C[C@H](C)[C@@H](NS(C)(=O)=O)C(C)(C)COCc1ccccc1	/	/	/	.	/	.	/	/
N#CCCN1CCN(Cc2cc(-c3ccccc3)ccc2O)CC1	.	.	30.7	.	.	.	.	.
Cc1ccc(S(=O)(=O)Nc2cc(S(=O)(=O)N3CCCCC3)ccc2N2CCOCC2)cc1	.	.	33	.	.	.	.	.
COC(=O)[C@]12C[C@H](CC(=O)N3CCN(C(=O)c4ccco4)CC3)C(=O)N(Cc3ccccc3)C1=C[C@H](C1CCCC1)O[C@@H]2C	/	/	/	.	/	.	/	/
COc1ccc(C(=O)OCC(=O)N2CCCCC2)cc1[N+](=O)[O-]	.	.	.	.	.	.	/	/
COc1ccc(C(=O)C[n+]2cc(-c3ccc(OC)cc3)n3c2CCCC3)cc1	.	.	.	.	.	.	/	/
COc1ccc(CN2CCc3c([nH]c4ccccc34)C2)cc1Br	.	.	42	.	.	.	52	38
